# Experiments:
# Format in all cases: functional, cell-based
# [1] = tested on: MCF7; assay: Antiproliferative activity against human MCF7 cells after 72 hrs by cell titer glo assay; settings: MCF7, 72 h
# Procedure, shortened: (§1)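 ATCC tumour cells kept in RPMI 1640 with 5% FBS, 2 mM glutamine, streptomycin and amphotericin at 37 °C, 5% CO2. Cells were trypsinised at 70–90% confluence and used only at >95% Trypan blue viability. Seeded at 5000 cells/well, rested 18–24 h, then dosed from DMSO stocks (0.1% DMSO final). ATP luminescence was read after 72 h. IC50 came from dose–response curves of 8 concentrations, four replicates each.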
# [2] = tested on: A549; assay: Antiproliferative activity against human A549 cells after 72 hrs by cell titer glo assay; settings: A549, 72 h; procedure, shortened: as §1
# [3] = tested on: HT-29; assay: Antiproliferative activity against human HT-29 cells after 72 hrs by cell titer glo assay; settings: HT-29, 72 h; procedure, shortened: as §1
# [4] = tested on: MDA-MB-231; assay: Antiproliferative activity against human MDA-MB-231 cells after 72 hrs by cell titer glo assay; settings: MDA-MB-231, 72 h; procedure, shortened: as §1
SMILES,IC50 [1],IC50 [2],IC50 [3],IC50 [4]
Cn1c(N2N=C(c3ccccc3)CC2c2ccccc2)nc(-c2ccc(Cl)cc2)c(C#N)c1=O (stereo unspecified),34.4 µM,28.1 µM,19.5 µM,29.1 µM
Cn1c(N2N=C(c3ccccc3)CC2c2ccc(F)cc2)nc(-c2ccc(Cl)cc2)c(C#N)c1=O (stereo unspecified),36.8 µM,27.8 µM,13.7 µM,20.9 µM
Cc1ccc(C2=NN(c3nc(-c4ccc(Cl)cc4)c(C#N)c(=O)n3C)C(c3ccc(F)cc3)C2)cc1 (stereo unspecified),116 µM,35.6 µM,10.5 µM,19.3 µM
Cn1c(N2N=C(c3ccc(Cl)cc3)CC2c2ccccc2)nc(-c2ccc(Cl)cc2)c(C#N)c1=O (stereo unspecified),25.3 µM,43.9 µM,8.72 µM,12.4 µM
COc1ccc(C2CC(c3ccc(Cl)cc3)=NN2c2nc(-c3ccc(Cl)cc3)c(C#N)c(=O)n2C)cc1 (stereo unspecified),27.3 µM,35.6 µM,15.1 µM,24.8 µM
COc1ccc(C2=NN(c3nc(-c4ccc(Cl)cc4)c(C#N)c(=O)n3C)C(c3ccc(OC)cc3)C2)cc1 (stereo unspecified),99.8 µM,39.7 µM,18.2 µM,28.3 µM
COc1ccc(C2CC(c3ccccc3)=NN2c2nc(-c3ccc(Cl)cc3)c(C#N)c(=O)n2C)cc1 (stereo unspecified),52.4 µM,23.8 µM,11 µM,19.5 µM
Cn1c(N2N=C(c3ccccc3)CC2c2ccccc2)nc(-c2ccccc2)c(C#N)c1=O (stereo unspecified),35.4 µM,52.9 µM,2.49 µM,3.99 µM
Cn1c(N2N=C(c3ccccc3)CC2c2ccc(Cl)cc2)nc(-c2ccccc2)c(C#N)c1=O (stereo unspecified),3.28 µM,3.25 µM,19.2 µM,28 µM
COc1ccc(C2CC(c3ccccc3)=NN2c2nc(-c3ccccc3)c(C#N)c(=O)n2C)cc1 (stereo unspecified),18 µM,1.76 µM,14.7 µM,12.8 µM
Cn1c(N2N=C(c3ccccc3)CC2c2ccc(F)cc2)nc(-c2ccccc2)c(C#N)c1=O (stereo unspecified),38.1 µM,39.2 µM,8.15 µM,11.8 µM
Cc1ccc(C2=NN(c3nc(-c4ccccc4)c(C#N)c(=O)n3C)C(c3ccc(F)cc3)C2)cc1 (stereo unspecified),23.1 µM,2 µM,4.62 µM,5.1 µM
Cn1c(N2N=C(c3ccc(Cl)cc3)CC2c2ccccc2)nc(-c2ccccc2)c(C#N)c1=O (stereo unspecified),12.2 µM,26.9 µM,6.6 µM,10.6 µM
COc1ccc(C2CC(c3ccc(Cl)cc3)=NN2c2nc(-c3ccccc3)c(C#N)c(=O)n2C)cc1 (stereo unspecified),4.8 µM,6.07 µM,9.12 µM,11.1 µM
COc1ccc(C2=NN(c3nc(-c4ccccc4)c(C#N)c(=O)n3C)C(c3ccc(OC)cc3)C2)cc1 (stereo unspecified),127 µM,26.5 µM,9.42 µM,16.2 µM
Cn1c(N2N=C(c3ccccc3)CC2c2ccc(Cl)cc2)nc(-c2ccc(Cl)cc2)c(C#N)c1=O (stereo unspecified),46.3 µM,24.7 µM,15 µM,25.1 µM
COc1cccc2c1C(=O)c1c(O)c3c(c(O)c1C2=O)C[C@@](O)(C(=O)CO)C[C@@H]3O[C@H]1C[C@H](N)[C@H](O)[C@H](C)O1 [DOXORUBICIN],–,3.13 µM,2.75 µM,–

# From ChEMBL document CHEMBL3085674, “Synthesis of some dihydropyrimidine-based compounds bearing pyrazoline moiety and evaluation of their antiproliferative activity” (Eur J Med Chem, 2013)
